Hits are enriched below; roughly 3.3% of the tested compounds scored in any of these assays.
Exocytosis inh: LAMP-1 surface exposure blockers, TALL-104 cells – cell-based, flow cytometry, MLPCN library, primary screen; TALL-104 LAMP-1 surface exposure; cells stimulated with thapsigargin and PMA; inhibition, % at 10 µM; actives 0.66% (n = 360,000);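 active means inhibition above about 55%, limit read from the data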
ABCB6 inh MLPCN: ABCB6 transporter inhibitors, primary screen, K562-ABCB6 cells, flow cytometry, MLPCN library. actives 0.19% (n = 360,000). K562-ABCB6 porphyrin accumulation, 1 h; hits give low values. fluorescence ratio to DMSO, % at 10 µM. AID 602162, 2011. ATP-binding cassette sub-family B member 6 (Homo sapiens), Q9NP58;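 active means fluorescence ratio to DMSO below 75%, the collection mean minus 3 SD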;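 further: signal is porphyrin accumulated inside mitochondria; 100% equals median channel fluorescence of DMSO control wells; lower ratio means ABCB6 inhibition with less porphyrin fluorescence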
Arrestin-AP2 inh: inhibitors of beta-arrestin/AP2 binding, primary screen, biochemical, GPCR trafficking, flow cytometry | beta-arrestin 1 C-terminal peptide binding to AP2 beta2-adaptin appendage (human) | FITC-arrestin peptide / GST-AP2 beads; AP2 beta2 appendage carries R879A mutation | inhibition, % at 10 µM | actives 0.31% (n = 340,000);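 active means inhibition above a set limit, near 3 SD of compounds lacking own fluorescence, cut at about 54% in these data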;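 further: plate controls were DMSO wells for no effect and 5 µM unlabelled arrestin peptide for full effect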
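test system = AP2 appendage R879A on GSH beads | buffer or medium = PBS plus Tween 20 (0.05%) and BSA (0.1%) | incubation = 12 min plus 1 h, RT | detection = bead flow cytometry, FITC channel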
Myeloid diff 2: induction of myeloid progenitor differentiation, primary screen, cell-based, flow cytometry, MLPCN library. ER-HoxA9 myeloid progenitors, lysozyme-GFP differentiation. calls only at 10 µM. actives 1% (n = 360,000). AID 624256, 2012;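 active means normalized GFP-positive differentiation at or above the plate's own cutoff, the solvent-only control mean plus 3 SD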;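 further: cells exposed to compound for four days before flow analysis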
ATG4B inhibitor: ATG4B protease inhibitors, primary screen, biochemical, fluorescence, uHTS; Cysteine protease ATG4B (Homo sapiens), Q9Y4P1; ATG4B cleavage of LC3-PLA2, NBD-HPC fluorescence, 1 h; inhibition, % at 8.33 µM; actives 0.51% (n = 340,000); in the data active means inhibition above about 40%
Target sequence (Q9Y4P1 whole entry, looked up): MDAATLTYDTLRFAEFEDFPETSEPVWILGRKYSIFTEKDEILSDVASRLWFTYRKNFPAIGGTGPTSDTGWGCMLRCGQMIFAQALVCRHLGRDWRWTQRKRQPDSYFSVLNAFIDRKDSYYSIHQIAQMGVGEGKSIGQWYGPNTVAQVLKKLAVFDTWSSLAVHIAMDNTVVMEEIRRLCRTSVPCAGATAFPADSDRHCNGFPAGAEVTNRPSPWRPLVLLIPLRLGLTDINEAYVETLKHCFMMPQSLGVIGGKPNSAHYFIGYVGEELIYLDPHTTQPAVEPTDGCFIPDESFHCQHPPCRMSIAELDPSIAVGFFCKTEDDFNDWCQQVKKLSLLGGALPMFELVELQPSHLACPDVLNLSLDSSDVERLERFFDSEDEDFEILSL
NRP1-CendR mod: modulators of CendR peptide binding to NRP-1, primary screen, biochemical, fluorescence polarization, uHTS. Neuropilin-1 (Homo sapiens), O14786. FAM-RPARPAR peptide binding to NRP-1. inhibition, % at 25 µM. actives 0.85% (n = 360,000);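 active means inhibition or corrected inhibition above about 18%, plus a signal ratio from 0.5 to 1.5, limit read from the data, passing the limit was not always enough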
Myeloid diff: inducers of myeloid progenitor differentiation, confirmation, cell-based, GFP/Mac1 flow cytometry, cherry pick 01 | ER-HoxA9 myeloid progenitors, GFP/Mac1 double-positive flow | shares compounds with Myeloid diff 2 | actives 2% (n = 2,300) | calls only | AID 651706, 2012;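 active means share of green or green-and-red cells above 9 and 9% in run 1 or 4 and 3% in run 2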
GFP autofluor: compound fluorescence in myeloid differentiation counter-screen; fluorescence response, % (test concentration not listed); actives 7.4% (n = 2,300); ER-HoxA9 myeloid progenitors, no estrogen, GFP autofluorescence flow cytometry; vehicle wells 0%, positive control 100%; shares compounds with Myeloid diff 2;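 active means over 5% cells positive for green fluorescent reporter, or over 2% positive for both it and APC stain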;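 further: range taken on the double positive population between DMSO and positive control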
An asterisk follows results filed as active; i = inactive; ? = inconclusive; . = no result shown; + = active, no number.

SMILES	Exocytosis inh	ABCB6 inh MLPCN	Arrestin-AP2 inh	Myeloid diff 2	ATG4B inhibitor	NRP1-CendR mod	Myeloid diff	GFP autofluor
CC(C)C(=NO)c1ccccc1	15	93	-16	i	-19	11	.	.
O=c1cc(CSc2nnnn2-c2ccccc2)nc2sccn12	23	96	25	i	-5	1	.	.
CC(=O)N1c2ccc(S(=O)(=O)NCc3ccco3)cc2CC1C (centres undefined)	-2	102	3	+	0	0	i	2
CC(C)c1cccc(C(C)C)c1NC(=O)c1ccc(-c2cc(Cl)ccc2Cl)o1	1	98	.	i	.	-8	.	.
CCCCc1ccccc1NC(=S)NC1CCCC1	-2	97	5	?	20	9	.	.
CCN(CC(=O)Nc1c(F)cccc1F)C(=O)C1CCN(C(=O)Nc2ccccc2)CC1	2	92	35	i	1	3	.	.
CCCCn1ccnc1C(=O)c1cc(S(=O)(=O)N2CCOCC2)ccc1C	14	97	-4	i	-2	0	.	.
CCN(CC)c1ccc2cc(C(=O)NCc3ccc(F)cc3)c(=N)oc2c1	38	196	15	i	.	-119	.	.
CC1(C(=O)NCc2ccco2)Cc2c(-c3cccc(C(N)=O)c3)ccnc2O1 (centres undefined)	-4	104	.	i	.	-3	.	.
COc1ccc(CSCC(=O)Nc2ccccc2)cc1[N+](=O)[O-]	7	98	-10	i	-2	2	.	.
CSc1ccccc1NC(=O)c1ccccc1N(Cc1ccccc1)S(C)(=O)=O	41	99	-9	i	-2	6	.	.
CC(C)(Nc1ccccc1)C(=O)c1ccccc1	-7	102	9	i	6	-4	.	.
COc1cc(NC(=O)CN2C(=O)CSc3ccc(S(=O)(=O)N4CCCC4)cc32)cc(OC)c1	-3	106	-8	i	-1	7	.	.
O=C(NCc1nc2ccccc2[nH]1)C1=C[C@H](c2ccc3c(c2)OCO3)C[C@H](OCCCCO)O1	-2	106	14	i	-17	-10	.	.
CCCCCCC(=O)N/N=C/c1ccco1	-7	97	-6	i	5	-20	.	.
Cc1ccc(NC(=O)C2CCCN(C3=NS(=O)(=O)c4ccccc43)C2)c(O)c1 (centres undefined)	10	98	25	+	-4	-33	i	21*
CC(=O)Nc1ccc(S(=O)(=O)N(C)C2CCN(C)CC2)cc1	1	97	-4	i	-7	9	.	.
Cc1ccc(S(=O)(=O)N(C)C)cc1NC(=O)COC(=O)C1CC1	0	99	4	i	-7	-13	.	.
FC(F)(F)c1ccc(N2CCN(c3cc(-c4ccccc4)nc4ncnn34)CC2)nc1	15	95	-9	i	1	-8	i	1
COc1cccc(NC(=S)N2CCN(C(c3ccccc3)c3ccccc3)CC2)c1	-2	104	10	i	-6	4	i	0
CN(C)C(=O)Nc1ccccc1	5	96	29	i	-6	3	.	.
CC1CN(CC(O)c2ccc(Br)cc2)CCO1 (centres undefined)	-2	93	35	i	1	2	.	.
N#CCCN(C(=S)Nc1ccc(S(=O)(=O)N2CCOCC2)cc1)c1ccccc1F	0	97	6	i	-5	0	.	.
COc1cccc(CNC(=O)C2Cc3cc(S(=O)(=O)N4CCCC4)ccc3N2C(C)=O)c1OC (centres undefined)	2	102	22	i	4	19	.	.
CCN(CC(=O)Nc1c(F)cccc1F)C(=O)c1ccc2c(c1)S(=O)(=O)N=C1CCCCCN12	5	94	-7	i	-3	3	.	.
SMILES	Exocytosis inh	ABCB6 inh MLPCN	Arrestin-AP2 inh	Myeloid diff 2	ATG4B inhibitor	NRP1-CendR mod	Myeloid diff	GFP autofluor
Cc1nc(N2CCN(c3ccccn3)CC2)c2c(C)c(C(=O)N3CCN(c4cccc(Cl)c4)CC3)sc2n1	26	93	32	i	-1	14	.	.
COc1cccc(C(=O)NC(=S)Nc2ccc3c4c(cccc24)CC3)c1	0	158	38	+	-2	-6	i	1
O=C1CCCN1CC(=O)N1CCCC(N2CCN(c3cccc(Cl)c3)CC2)C1 (centres undefined)	5	99	27	i	2	-17	.	.
Cc1ccc(NS(=O)(=O)c2cccc(C(=O)N3CCN(c4ncccn4)CC3)c2)cc1	-8	98	12	i	-13	5	.	.
COc1ccc(NC(=O)CN2C(=O)NC(C)(c3ccc4c(c3)OCO4)C2=O)cc1S(N)(=O)=O (centres undefined)	-1	92	11	i	-11	6	.	.
COCCCNCCCCOc1ccccc1-c1ccccc1	-1	99	4	i	-8	9	i	0
COc1ccc(-n2c(N)c(C(=O)NCc3ccco3)c3nc4ccccc4nc32)cc1OC	-1	102	9	+	-15	-16	i	0
Cc1ccc(S(=O)(=O)N2[C@H](CC(=O)Oc3ccccc3)OC[C@@H]2C(C)C)cc1	-2	.	.	i	.	10	.	.
Cc1ccc(-n2nnnc2Sc2nc([N+](=O)[O-])nn2C)cc1	3	91	32	+	-1	8	i	0
COC(=O)CC1Nc2ccccc2SC1=O (centres undefined)	1	93	26	i	-10	15	i	0
COc1cccc(-c2nn(C)c3sc(C(=O)N4CCOCC4)cc23)c1	7	101	13	i	-14	2	.	.
COc1cc(CC(=O)OCC(=O)NCc2ccco2)cc(OC)c1OC	-1	117	0	+	-6	11	i	0
